Measurements reported in ChEMBL document CHEMBL1153905, “Functionalized 3-benzylidene-indolin-2-ones: inducers of NAD(P)H-quinone oxidoreductase 1 (NQO1) with antiproliferative activity” (Bioorg Med Chem, 2009).

What was measured:
[1] = molecular target: NAD(P)H dehydrogenase [quinone] 1 (Mus musculus) (UniProt Q64669); assay: Induction of NQO1 activity in mouse Hepa-1c1c7 cells assessed as drug level required to double basal enzyme activity after 48 hrs by MTT assay; type: cell-based
Summary of the method: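 Hepa1c1c7 cells were grown in α-MEM with charcoal-treated FCS, 10,000 per well, 24 h. Compound was given 48 h (DMSO ≤0.5%) over a 10–100-fold range below cytotoxic levels, up to 25 µM. Cells were lysed with digitonin/EDTA. NQO1 was assayed by menadione-driven MTT reduction (G6P/G6PDH/NADP, FAD, Tris pH 7.4), quenched with dicoumarol, A590. CD is the concentration doubling basal activity, taken from the induction–concentration plot; mean ± SD, n = 3.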

[2] = Ratio of induction of NQO1 activity to induction of CYP1A1 activity in mouse Hepa-1c1c7 cells at 0.01 uM after 48 hrs
[3] = molecular target: NAD(P)H dehydrogenase [quinone] 1 (Mus musculus) (UniProt Q64669); assay: Induction of NQO1 activity in mouse Hepa-1c1c7 cells assessed as induction ratio at 0.01 uM after 48 hrs by MTT assay relative to control; type: cell-based
Summary of the method: (§1)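 Hepa1c1c7 cells, 10,000 per well, 24 h, were then treated 48 h (DMSO ≤0.5%). Digitonin/EDTA lysates were assayed for menadione-dependent MTT-formazan formation using a G6P/G6PDH NADPH-generating mix with FAD at pH 7.4. The reaction ran 5 min, was stopped with dicoumarol, and read at A590. Degree of induction = (A test − blank)/(A control − blank). Ratios were read off the induction–concentration plot at the EROD test concentration.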

CYP1A1 [4] = molecular target: T1, CYP1A1 (Mus musculus, UniProt P00184); assay: Induction of CYP1A1 activity in mouse Hepa-1c1c7 cells assessed as induction ratio at 0.01 uM after 48 hrs by EROD assay relative to control; type: ADME, cell-based
T1 sequence (P00184 whole entry): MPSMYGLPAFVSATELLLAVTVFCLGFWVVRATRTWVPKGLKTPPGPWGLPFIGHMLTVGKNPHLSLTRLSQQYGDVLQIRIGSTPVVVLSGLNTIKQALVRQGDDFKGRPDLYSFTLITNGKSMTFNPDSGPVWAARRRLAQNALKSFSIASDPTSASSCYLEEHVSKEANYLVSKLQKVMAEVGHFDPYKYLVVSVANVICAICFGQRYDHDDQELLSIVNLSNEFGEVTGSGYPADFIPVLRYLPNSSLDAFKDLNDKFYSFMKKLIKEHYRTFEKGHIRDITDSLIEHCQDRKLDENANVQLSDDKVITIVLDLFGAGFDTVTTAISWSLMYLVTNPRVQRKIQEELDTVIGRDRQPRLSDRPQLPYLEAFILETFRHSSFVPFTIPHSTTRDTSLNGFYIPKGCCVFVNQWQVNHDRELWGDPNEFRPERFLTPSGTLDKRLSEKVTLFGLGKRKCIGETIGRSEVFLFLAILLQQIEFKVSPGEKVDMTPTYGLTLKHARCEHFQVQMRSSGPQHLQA

[5] = molecular target: NAD(P)H dehydrogenase [quinone] 1 (Mus musculus) (UniProt Q64669); assay: Induction of NQO1 activity in mouse Hepa-1c1c7 cells assessed as induction ratio at 50 nM after 48 hrs by MTT assay relative to control; type: cell-based; summary of the method: as §1
CYP1A1 [6] = molecular target: T1, CYP1A1; assay: Induction of CYP1A1 activity in mouse Hepa-1c1c7 cells assessed as induction ratio at 50 nM after 48 hrs by EROD assay relative to control; type: ADME, cell-based
Summary of the method: (§2)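 Hepa1c1c7 cells were seeded at 10,000 per well and grown 24 h. They were then exposed 48 h to compound (final DMSO 0.5% v/v) at about 4 × the NQO1 CD. After a PBS wash, cells got 5 µM 7-ethoxyresorufin plus 2 mM salicylamide in medium, 37 °C, 40 min. Resorufin was read at ex 530/em 590 nm, corrected for compound fluorescence. Ratio = (F treated − blank)/(F DMSO control − blank); mean ± SD, n = 3.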

[7] = Cytotoxicity against mouse Hepa-1c1c7 cells after 48 hrs by MTT assay; type: cell-based; details: hepa-1c1c7, 48 h
Summary of the method: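 Murine hepatoma cells in α-MEM with 10% heat- and charcoal-treated fetal calf serum, passages 6–17; MTT read-out as for the cancer lines but with 48 h compound exposure. Highest concentration tested 25 µM. IC50 from survival-versus-concentration curve; mean and SD, n = 3.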

[8] = Ratio of induction of NQO1 activity to induction of CYP1 activity in mouse Hepa-1c1c7 cells at 50 nM after 48 hrs
CYP1A1 [9] = molecular target: T1, CYP1A1; assay: Induction of CYP1A1 activity in mouse Hepa-1c1c7 cells assessed as induction ratio at 15 uM by EROD assay relative to control; type: ADME, cell-based; summary of the method: as §2
[10] = molecular target: NAD(P)H dehydrogenase [quinone] 1 (Mus musculus) (UniProt Q64669); assay: Induction of NQO1 activity in mouse Hepa-1c1c7 cells assessed as induction ratio at 15 uM after 48 hrs by MTT assay relative to control; type: cell-based; summary of the method: as §1

Chain of NAD(P)H dehydrogenase [quinone] 1 (Mus musculus) (Q64669 whole entry): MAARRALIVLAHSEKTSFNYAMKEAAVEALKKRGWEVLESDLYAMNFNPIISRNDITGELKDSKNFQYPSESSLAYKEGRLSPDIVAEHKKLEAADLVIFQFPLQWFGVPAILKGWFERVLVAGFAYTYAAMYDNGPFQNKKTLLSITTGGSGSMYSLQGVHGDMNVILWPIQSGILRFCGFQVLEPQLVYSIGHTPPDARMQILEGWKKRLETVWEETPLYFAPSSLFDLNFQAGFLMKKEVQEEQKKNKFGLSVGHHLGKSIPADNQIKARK

O=c1cc(-c2ccccc2)oc2ccc3ccccc3c12 [BETA-NAPHTHOFLAVONE]
CD [1]: 0.028 µM | Ratio [2]: 1.62 | Ratio [3]: 1.83 | fold induction at 48 h, 0.01 µM (CYP1A1 [4]): 1.13

O=C1Nc2ccccc2/C1=C1\C(=O)Nc2cc(Cl)ccc21
Ratio [5]: 2.88 | fold induction at 48 h, 0.05 µM (CYP1A1 [6]): 2.09 | IC50 [7]: > 25 µM | Ratio [8]: 1.38

O=C1Nc2ccccc2/C1=C\c1ccc(F)cc1F
fold induction at 15 µM (CYP1A1 [9]): 1.89 | IC50 [7]: > 25 µM | Ratio [10]: 5.06
